How the values were obtained:
Beta-secretase 1 [1] = biological target: T1, Beta-secretase 1 (Homo sapiens, UniProt P56817); experiment: Inhibition of human BACE1 by FRET assay
Summary of the method: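 IC50 values were measured against BACE-1 with a FRET assay kit following an earlier-described protocol; values are means of duplicate measurements.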

Beta-secretase 1 [2] = biological target: T1, Beta-secretase 1; experiment: Inhibition of human BACE1 at 50 uM by FRET assay
Summary of the method: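 FRET assay kit for BACE-1 activity, run per a previously described protocol; each compound was tested at 50 µM as the initial screening concentration; percent inhibition is given as the mean of duplicate measurements.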

T1 sequence (P56817 whole entry): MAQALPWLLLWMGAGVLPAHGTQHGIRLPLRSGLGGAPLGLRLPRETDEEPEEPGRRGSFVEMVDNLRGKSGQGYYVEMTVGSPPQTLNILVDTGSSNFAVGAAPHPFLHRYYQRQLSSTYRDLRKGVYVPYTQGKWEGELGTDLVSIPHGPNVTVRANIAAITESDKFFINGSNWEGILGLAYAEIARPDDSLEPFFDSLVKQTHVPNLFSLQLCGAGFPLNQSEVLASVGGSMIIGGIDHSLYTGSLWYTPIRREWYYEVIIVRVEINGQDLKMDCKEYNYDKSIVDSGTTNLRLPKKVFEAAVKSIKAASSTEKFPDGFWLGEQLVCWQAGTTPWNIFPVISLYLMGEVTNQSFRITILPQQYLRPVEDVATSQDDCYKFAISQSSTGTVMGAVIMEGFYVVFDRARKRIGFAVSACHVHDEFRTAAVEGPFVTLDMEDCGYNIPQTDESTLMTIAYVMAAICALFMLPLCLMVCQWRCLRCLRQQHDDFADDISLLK

SMILES | IC50 (Beta-secretase 1 [1]) [µM] | inhibition (Beta-secretase 1 [2]) [%]
COc1ccc(OC)c(NC(=O)CSc2nc3ccc(Nc4nc(N5CCCCC5)nc(N5CCCCC5)n4)cc3s2)c1 | 18 | 73
O=C(CSc1nc2ccc(Nc3nc(N4CCCC4)nc(N4CCCC4)n3)cc2s1)NCc1ccco1 | 0.69 | 87
CCOC(=O)CSc1nc2ccc(Nc3nc(N4CCCC4)nc(N4CCCC4)n3)cc2s1 | 1.77 | 100
Cc1cccc(NC(=O)CSc2nc3ccc(Nc4nc(N5CCCC5)nc(N5CCCC5)n4)cc3s2)c1C | 2.83 | 100
O=C(CSc1nc2ccc(Nc3nc(N4CCCC4)nc(N4CCCC4)n3)cc2s1)NCc1ccccc1 | 1.7 | 83
CCOc1ccc(NC(=O)CSc2nc3ccc(Nc4nc(N5CCCCC5)nc(N5CCCCC5)n4)cc3s2)cc1 | 17.2 | 77
O=C(CSc1nc2ccc(Nc3nc(N4CCCC4)nc(N4CCCC4)n3)cc2s1)NCCOc1ccccc1 | 3 | 88
O=C(CSc1nc2ccc(Nc3nc(N4CCCCC4)nc(N4CCCCC4)n3)cc2s1)Nc1ccccc1 | > 50 | 58
O=C(CSc1nc2ccc(Nc3nc(N4CCCCC4)nc(N4CCCCC4)n3)cc2s1)c1ccc(F)cc1 | 20 | 80

Now from value to compound:

IC50 (Beta-secretase 1 [1]) [µM] | inhibition (Beta-secretase 1 [2]) [%] | SMILES
50 | 50 | O=C(CSc1nc2ccc(Nc3nc(N4CCOCC4)nc(N4CCOCC4)n3)cc2s1)NCc1ccccc1
– | 0.5 | Cc1ccccc1NC(=O)CSc1nc2ccc(Nc3nc(N4CCOCC4)nc(N4CCOCC4)n3)cc2s1
14.7 | 100 | O=C(CSc1nc2ccc(Nc3nc(N4CCOCC4)nc(N4CCOCC4)n3)cc2s1)N1c2ccccc2CCc2ccccc21
50 | 50 | O=C(CSc1nc2ccc(Nc3nc(N4CCOCC4)nc(N4CCOCC4)n3)cc2s1)Nc1ccccc1Cl
– | 0 | O=C(CSc1nc2ccc(Nc3nc(N4CCOCC4)nc(N4CCOCC4)n3)cc2s1)Nc1cccc(C(F)(F)F)c1
> 50 | 82 | Cc1cc(C)c(NC(=O)CSc2nc3ccc(Nc4nc(N5CCOCC5)nc(N5CCOCC5)n4)cc3s2)c(C)c1
– | 0 | O=C(CSc1nc2ccc(Nc3nc(N4CCOCC4)nc(N4CCOCC4)n3)cc2s1)NCCOc1ccccc1
0.12 | 100 | O=C(CSc1nc2ccc(Nc3nc(N4CCCC4)nc(N4CCCC4)n3)cc2s1)Nc1ccccc1
> 50 | 100 | CCOc1ccc(NC(=O)CSc2nc3ccc(Nc4nc(N5CCOCC5)nc(N5CCOCC5)n4)cc3s2)cc1
20 | 93 | O=C(CSc1nc2ccc(Nc3nc(N4CCCC4)nc(N4CCCC4)n3)cc2s1)c1ccccc1
– | 42 | CCOC(=O)CSc1nc2ccc(Nc3nc(N4CCOCC4)nc(N4CCOCC4)n3)cc2s1
– | 0 | Cc1ccc(CNC(=O)CSc2nc3ccc(Nc4nc(N5CCOCC5)nc(N5CCOCC5)n4)cc3s2)cc1
– | 16 | O=C(CSc1nc2ccc(Nc3nc(N4CCOCC4)nc(N4CCOCC4)n3)cc2s1)N1CCOCC1
